Experiments:
Huh-7 = test: Cytotoxic concentration against HCV RNA replication in a subgenomic replicon Huh7 cell line; format: functional; details: Homo sapiens
Hepatitis C virus = test: Effective concentration against HCV RNA replication in a subgenomic replicon Huh7 cell line; format: functional, Hepacivirus hominis; details: Huh-7
Summary of the method: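 HCV replicon Clone A cells in log-phase growth exposed to various compound concentrations for 3 days. HCV RNA extracted and quantified by real-time PCR. EC90 is the concentration reducing HCV RNA by 90%.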

Row | SMILES | EC90 (Hepatitis C virus) [µM] | CC50 (Huh-7) [µM]
1 | CCNc1cc(=O)n2c3c1nnn3C[C@H]1O[C@@H]2[C@H](O)C1O (single isomer, unassigned) | > 100 | > 100
2 | COCCNc1cc(=O)n2c3c1nnn3C[C@H]1O[C@@H]2[C@H](O)C1O (single isomer, unassigned) | 86.1 | 97.3
3 | CN(C)c1cc(=O)n2c3c1nnn3C[C@H]1O[C@@H]2[C@H](O)C1O (single isomer, unassigned) | > 100 | > 100
4 | CCCNc1cc(=O)n2c3c1nnn3C[C@H]1O[C@@H]2[C@H](O)C1O (single isomer, unassigned) | > 100 | > 100
5 | CCCCNc1cc(=O)n2c3c1nnn3C[C@H]1O[C@@H]2[C@H](O)C1O (single isomer, unassigned) | > 100 | > 100
6 | O=c1cc(NCCO)c2nnn3c2n1[C@@H]1O[C@H](C3)C(O)[C@H]1O (single isomer, unassigned) | > 100 | > 100
7 | O=c1cc(NC2CC2)c2nnn3c2n1[C@@H]1O[C@H](C3)C(O)[C@H]1O (single isomer, unassigned) | > 100 | > 100
8 | O=c1cc(NCCCO)c2nnn3c2n1[C@@H]1O[C@H](C3)C(O)[C@H]1O (single isomer, unassigned) | > 100 | > 100

Second part, led by results:

Row | EC90 (Hepatitis C virus) [µM] | SMILES | CC50 (Huh-7) [µM]
9 | 15.4 | Cc1cc(=O)n2c3c1nnn3C[C@H]1O[C@@H]2[C@H](O)C1O (single isomer, unassigned) | 22.6
10 | 7.4 | CNc1cc(=O)n2c3c1nnn3C[C@H]1O[C@@H]2[C@H](O)C1O (single isomer, unassigned) | 4.6
11 | 2.1 | O=c1c(Cl)cc2nnn3c2n1[C@@H]1O[C@H](C3)C(O)[C@H]1O (single isomer, unassigned) | 0.06
12 | 79.8 | O=c1ccc2nnn3c2n1[C@@H]1O[C@H](C3)C(O)[C@H]1O (single isomer, unassigned) | 30.6
13 | 10 | OC1[C@@H](O)[C@H]2O[C@@H]1Cn1nnc3ccc(=S)n2c31 (single isomer, unassigned) | 11.9
14 | 1.9 | O=c1c(Br)cc2nnn3c2n1[C@@H]1O[C@H](C3)C(O)[C@H]1O (single isomer, unassigned) | 1.5
15 | 29.7 | Nc1cc(=O)n2c3c1nnn3C[C@H]1O[C@@H]2[C@H](O)C1O (single isomer, unassigned) | 74.2

Source: ChEMBL document CHEMBL1140444, “Synthesis and structure-activity relationships of novel anti-hepatitis C agents: N3,5'-cyclo-4-(beta-D-ribofuranosyl)-vic-triazolo[4,5-b]pyridin-5-one derivatives” (2005)
